# Reference: ChEMBL document CHEMBL4177541, “Identification of Pyridinium with Three Indole Moieties as an Antimicrobial Agent” (J Nat Prod, 2017)
# Test system: Bacillus cereus
# Assay: Antimicrobial activity against Bacillus cereus incubated for 20 hrs by CLSI protocol based method
# Type: functional
# Conditions: not given
row,Compound,MIC
1,Brc1cc(Br)c[n+](CCc2c[nH]c3ccccc23)c1.[Br-],> 100 µg/mL
2,[Br-].c1ccc2c(CC[n+]3cccc(-c4c[nH]c5ccccc45)c3)c[nH]c2c1,25 µg/mL
3,[Br-].c1cc[n+](CCc2c[nH]c3ccccc23)cc1,> 100 µg/mL
4,[Br-].c1ccc2c(CC[n+]3cc(-c4c[nH]c5ccccc45)cc(-c4c[nH]c5ccccc45)c3)c[nH]c2c1,0.78 µg/mL
5,CC1(C)S[C@@H]2[C@H](NC(=O)[C@H](N)c3ccccc3)C(=O)N2[C@H]1C(=O)O [AMPICILLIN],0.063 µg/mL

# Test system: Staphylococcus aureus
# Assay: Antimicrobial activity against methicillin-sensitive Staphylococcus aureus incubated for 20 hrs by CLSI protocol based method
# Type: functional
# Conditions: not given
row,Compound,MIC
1,Brc1cc(Br)c[n+](CCc2c[nH]c3ccccc23)c1.[Br-],> 100 µg/mL
2,[Br-].c1ccc2c(CC[n+]3cccc(-c4c[nH]c5ccccc45)c3)c[nH]c2c1,50 µg/mL
3,[Br-].c1cc[n+](CCc2c[nH]c3ccccc23)cc1,> 100 µg/mL
4,[Br-].c1ccc2c(CC[n+]3cc(-c4c[nH]c5ccccc45)cc(-c4c[nH]c5ccccc45)c3)c[nH]c2c1,1.56 µg/mL
5,CC1(C)S[C@@H]2[C@H](NC(=O)[C@H](N)c3ccccc3)C(=O)N2[C@H]1C(=O)O [AMPICILLIN],0.5 µg/mL

# Test system: Candida albicans
# Assay: Antimicrobial activity against Candida albicans incubated for 24 hrs by CLSI protocol based method
# Type: functional
# Conditions: not given
row,Compound,MIC
1,Brc1cc(Br)c[n+](CCc2c[nH]c3ccccc23)c1.[Br-],100 µg/mL
2,[Br-].c1ccc2c(CC[n+]3cccc(-c4c[nH]c5ccccc45)c3)c[nH]c2c1,100 µg/mL
3,[Br-].c1cc[n+](CCc2c[nH]c3ccccc23)cc1,100 µg/mL
4,[Br-].c1ccc2c(CC[n+]3cc(-c4c[nH]c5ccccc45)cc(-c4c[nH]c5ccccc45)c3)c[nH]c2c1,12.5 µg/mL
5,CC1(C)S[C@@H]2[C@H](NC(=O)[C@H](N)c3ccccc3)C(=O)N2[C@H]1C(=O)O [AMPICILLIN],100 µg/mL

# Test system: Escherichia coli
# Assay: Antimicrobial activity against Escherichia coli W3110 incubated for 20 hrs by CLSI protocol based method
# Type: functional
# Conditions: W3110, 20 h
row,Compound,MIC
1,Brc1cc(Br)c[n+](CCc2c[nH]c3ccccc23)c1.[Br-],> 100 µg/mL
2,[Br-].c1ccc2c(CC[n+]3cccc(-c4c[nH]c5ccccc45)c3)c[nH]c2c1,> 100 µg/mL
3,[Br-].c1cc[n+](CCc2c[nH]c3ccccc23)cc1,> 100 µg/mL
4,[Br-].c1ccc2c(CC[n+]3cc(-c4c[nH]c5ccccc45)cc(-c4c[nH]c5ccccc45)c3)c[nH]c2c1,> 100 µg/mL
5,CC1(C)S[C@@H]2[C@H](NC(=O)[C@H](N)c3ccccc3)C(=O)N2[C@H]1C(=O)O [AMPICILLIN],4 µg/mL

# Test system: P388
# Assay: Cytotoxicity against mouse P388 cells assessed as reduction in cell viability by MTT assay
# Type: functional, cell-based
# Conditions: not given
# Method in brief: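 P388 murine leukemia cells were maintained in DMEM with 10% FBS and penicillin-streptomycin. After compound exposure, MTT (15 μL of a 5.0 mg/mL solution) was added for 3 h. The supernatant was removed and formazan dissolved in DMSO. IC50 was derived.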
row,Compound,IC50
1,Brc1cc(Br)c[n+](CCc2c[nH]c3ccccc23)c1.[Br-],76 µM
2,[Br-].c1ccc2c(CC[n+]3cccc(-c4c[nH]c5ccccc45)c3)c[nH]c2c1,50 µM
3,[Br-].c1cc[n+](CCc2c[nH]c3ccccc23)cc1,53 µM
4,[Br-].c1ccc2c(CC[n+]3cc(-c4c[nH]c5ccccc45)cc(-c4c[nH]c5ccccc45)c3)c[nH]c2c1,1 µM
